# Reference: ChEMBL document CHEMBL1155063 (Bioorg Med Chem, 2008)
# pIC50: −log10 of the molar value. The source made the active and inactive calls. The rule behind the calls is not given here.
# What was measured:
# [1] = target: T1, Telomerase reverse transcriptase (Homo sapiens, UniProt O14746); test: Effect on human TERT expressed in H1299 cells at 1 uM after 24 hrs by SEAP assay relative to control
# [2] = Cytotoxicity against human TERT immortalized BJ1 cells at 100 uM after 48 hrs by MTT assay relative to control; assay type: cell-based, BJ
# Method in brief: (§1)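 hTERT-immortalized BJ1 fibroblasts were grown in DMEM with 10% FCS, 1 mM pyruvate and 4 mM […]. Cells (about 2 × 10^3 per well) were seeded and held 24 h at 37 °C. Compounds were freshly dissolved in DMSO, diluted into medium and left on the cells 48 h. MTT was added for 4 h, then SDS/DMF lysis buffer for 16 h. Absorbance was read at 550 nm and expressed relative to untreated cells (100%).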
# [3] = target: T1, Telomerase reverse transcriptase; test: Effect on human TERT expressed in H1299 cells at 10 uM after 24 hrs by SEAP assay relative to control
# [4] = target: T1, Telomerase reverse transcriptase; test: Effect on human TERT expressed in H1299 cells at 100 uM after 24 hrs by SEAP assay relative to control
# [5] = Cell viability of human H1299 cells at 1 uM after 48 hrs by MTT assay relative to control; settings: NCI-H1299, 48 h
# [6] = Cytotoxicity against human H1299 cells at 100 uM after 48 hrs by MTT assay realtive to control; assay type: functional; settings: NCI-H1299, 48 h
# Method in brief: (§2)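 H1299 non-small-cell lung cells were kept in RPMI 1640 with 10% FBS and penicillin/streptomycin at 37 °C under 5% CO2. About 2 × 10^3 cells per well were pre-incubated for 24 h. Compound was added from freshly made DMSO solution diluted in complete medium and left for 48 h. MTT was then added for 4 h at 37 °C, followed by 20% SDS/50% DMF lysis buffer for 16 h at 37 °C, and absorbance read at 550 nm.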
# [7] = Cytotoxicity against human TERT immortalized BJ1 cells at 10 uM after 48 hrs by MTT assay relative to control; assay type: cell-based, BJ
# Method in brief: as §1
# [8] = target: T1, Telomerase reverse transcriptase; test: Inhibition of G-quadruplex-induced human TERT in H1299 cells by TRAP assay; assay type: cell-based
# Method in brief: (§3)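 Modified TRAP assay using 2 µg total lysate from H1299 lung cancer cells as the telomerase source. Compounds were tested at 1, 5, 10 and 20 µM. Products were resolved on 10% polyacrylamide gels and stained with SYBR Green. A Taq-polymerase internal control was included, along with positive and negative controls.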
# [9] = Cytotoxicity against human TERT immortalized BJ1 cells at 1 uM after 48 hrs by MTT assay relative to control; assay type: cell-based, BJ
# Method in brief: as §1
# [10] = target: T1, Telomerase reverse transcriptase; test: Inhibition of telomerase in human H1299 cells at 1 to 20 uM by TRAP assay; assay type: cell-based
# Method in brief: as §3
# [11] = Cytotoxicity against human H1299 cells at 10 uM after 48 hrs by MTT assay realtive to control; assay type: functional; settings: NCI-H1299, 48 h
# Method in brief: as §2
# [12] = target: T1, Telomerase reverse transcriptase; test: Effect on human TERT expressed in BJ1 cells at 1 uM after 24 hrs by SEAP assay realtive to control; settings: BJ
# [13] = target: T1, Telomerase reverse transcriptase; test: Effect on human TERT expressed in BJ1 cells at 100 uM after 24 hrs by SEAP assay relative to control; settings: BJ
# [14] = target: T1, Telomerase reverse transcriptase; test: Effect on human TERT expressed in BJ1 cells at 10 uM after 24 hrs by SEAP assay relative to control; settings: BJ
# T1 sequence (O14746 whole entry): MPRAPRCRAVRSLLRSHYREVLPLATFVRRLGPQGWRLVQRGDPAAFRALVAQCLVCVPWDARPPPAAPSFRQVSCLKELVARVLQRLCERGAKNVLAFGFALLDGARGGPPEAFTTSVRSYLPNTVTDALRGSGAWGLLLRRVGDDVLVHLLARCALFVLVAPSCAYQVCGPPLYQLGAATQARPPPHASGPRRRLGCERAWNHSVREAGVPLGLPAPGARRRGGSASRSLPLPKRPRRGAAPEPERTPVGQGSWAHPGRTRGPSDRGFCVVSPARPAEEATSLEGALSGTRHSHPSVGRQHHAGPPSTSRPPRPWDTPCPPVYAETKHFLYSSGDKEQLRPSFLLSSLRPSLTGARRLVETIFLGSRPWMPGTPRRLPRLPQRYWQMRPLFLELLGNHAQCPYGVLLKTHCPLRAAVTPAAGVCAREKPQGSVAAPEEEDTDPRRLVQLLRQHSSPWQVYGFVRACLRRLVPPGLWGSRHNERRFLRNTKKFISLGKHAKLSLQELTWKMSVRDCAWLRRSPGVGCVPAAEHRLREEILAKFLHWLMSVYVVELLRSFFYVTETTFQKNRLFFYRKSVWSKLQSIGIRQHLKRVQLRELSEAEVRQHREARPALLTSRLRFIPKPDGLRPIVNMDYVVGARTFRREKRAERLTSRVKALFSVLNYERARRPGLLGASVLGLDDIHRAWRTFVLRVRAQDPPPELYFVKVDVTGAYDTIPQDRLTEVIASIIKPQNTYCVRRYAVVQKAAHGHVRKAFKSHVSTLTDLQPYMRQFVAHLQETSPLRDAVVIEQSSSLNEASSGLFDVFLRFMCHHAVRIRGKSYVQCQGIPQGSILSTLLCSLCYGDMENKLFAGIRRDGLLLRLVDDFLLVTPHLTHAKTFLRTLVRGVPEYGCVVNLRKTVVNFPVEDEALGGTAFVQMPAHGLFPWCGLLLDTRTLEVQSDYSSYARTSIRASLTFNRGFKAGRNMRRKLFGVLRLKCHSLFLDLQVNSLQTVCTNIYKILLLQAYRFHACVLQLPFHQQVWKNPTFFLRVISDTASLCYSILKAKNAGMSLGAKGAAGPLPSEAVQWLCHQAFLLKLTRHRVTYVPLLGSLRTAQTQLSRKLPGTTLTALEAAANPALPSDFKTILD
SMILES,residual activity [1] [%],residual activity [3] [%],residual activity [4] [%],pIC50 [8],Activity [10],residual activity [12] [%],residual activity [13] [%],residual activity [14] [%],"viability at 48 h, 100 µM [2] [%]",cell viability at 1 µM [5] [%],viability at 100 µM [6] [%],"viability at 48 h, 10 µM [7] [%]","viability at 48 h, 1 µM [9] [%]",viability at 10 µM [11] [%]
O=C(Cc1ccccc1)Nc1ccc2c(c1)C(=O)c1cc(NC(=O)Cc3ccccc3)ccc1C2=O,97,91,80,,,85,40,79,86,106,75,80,93,96
O=C1c2ccc(NC(=O)C3CCCC3)cc2C(=O)c2cc(NC(=O)C3CCCC3)ccc21,83,87,85,,,137,108,130,58,91,42,68,77,77
O=C1c2ccc([N+](=O)[O-])cc2C(=O)c2cc([N+](=O)[O-])ccc21,87,85,62,,,55,65,60,86,97,69,91,91,95
CN(C)CCC(=O)Nc1ccc2c(c1)C(=O)c1cc(NC(=O)CCN(C)C)ccc1C2=O,5,13,1,,Active,86,38,61,22,1,1,30,94,53
CCNCCC(=O)Nc1ccc2c(c1)C(=O)c1cc(NC(=O)CCNCC)ccc1C2=O,68,33,22,,Active,,97,,42,86,34,73,82,59
CCCNCCC(=O)Nc1ccc2c(c1)C(=O)c1cc(NC(=O)CCNCCC)ccc1C2=O,52,22,13,,Active,,,133,38,80,13,65,75,50

# More lines, main results first:
residual activity [1] [%],residual activity [3] [%],residual activity [4] [%],pIC50 [8],Activity [10],residual activity [12] [%],residual activity [13] [%],residual activity [14] [%],SMILES,"viability at 48 h, 100 µM [2] [%]",cell viability at 1 µM [5] [%],viability at 100 µM [6] [%],"viability at 48 h, 10 µM [7] [%]","viability at 48 h, 1 µM [9] [%]",viability at 10 µM [11] [%]
55,33,25,5.08,Active,,,,O=C(CCN1CCCCC1)Nc1ccc2c(c1)C(=O)c1cc(NC(=O)CCN3CCCCC3)ccc1C2=O,41,87,18,54,92,44
74,69,63,,,118,103,121,O=C(CN1CCCCC1)Nc1ccc2c(c1)C(=O)c1cc(NC(=O)CN3CCCCC3)ccc1C2=O,22,50,35,78,89,37
75,71,71,,Active,,131,118,O=C(CCN1CCNCC1)Nc1ccc2c(c1)C(=O)c1cc(NC(=O)CCN3CCNCC3)ccc1C2=O,88,97,102,100,96,94
76,50,23,,,61,97,68,CN1CCN(CC(=O)Nc2ccc3c(c2)C(=O)c2cc(NC(=O)CN4CCN(C)CC4)ccc2C3=O)CC1,47,90,37,69,86,71
